We go through 8 molecules from ChEMBL document CHEMBL1135884 (J Med Chem, 2002).

One assay addresses T1, Serine protease 1 (Bos taurus, UniProt P00760).
T1 sequence (P00760 whole entry): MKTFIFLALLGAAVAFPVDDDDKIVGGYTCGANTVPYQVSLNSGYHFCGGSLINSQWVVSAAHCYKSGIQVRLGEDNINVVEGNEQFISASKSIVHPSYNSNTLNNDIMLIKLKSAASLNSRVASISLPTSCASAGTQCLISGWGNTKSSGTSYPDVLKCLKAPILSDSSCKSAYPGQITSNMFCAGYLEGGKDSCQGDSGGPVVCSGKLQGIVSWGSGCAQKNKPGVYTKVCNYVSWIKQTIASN
The assay is described as follows: Inhibitory concentration against bovine trypsin.

The target in a further assay is Prothrombin (Homo sapiens, UniProt P00734). The assay is described as follows: Inhibitory concentration against thrombin.
The target in assay [1] is T2, Coagulation factor X (Homo sapiens, UniProt P00742). Put plainly: Inhibitory concentration against human Coagulation factor Xa(fXa). A digest of the protocol: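 4-Nitroaniline release was read by absorbance at 405 nm. Inhibitors were prepared as 40 mM DMSO stocks and tested at 500, 50 and 5 µM. Km and Ki were obtained by nonlinear regression, with known factor Xa inhibitors as reference.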

The target in assay [2] is T2, Coagulation factor X. Put plainly: Inhibitory concentration against human Coagulation factor Xa (fXa).

T2 sequence (P00742 41-179 limits assumed): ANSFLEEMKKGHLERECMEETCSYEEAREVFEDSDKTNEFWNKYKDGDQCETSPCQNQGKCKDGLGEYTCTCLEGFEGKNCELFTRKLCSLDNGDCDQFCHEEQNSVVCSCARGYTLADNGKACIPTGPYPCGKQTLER
T2 sequence (P00742 235-488 limits assumed): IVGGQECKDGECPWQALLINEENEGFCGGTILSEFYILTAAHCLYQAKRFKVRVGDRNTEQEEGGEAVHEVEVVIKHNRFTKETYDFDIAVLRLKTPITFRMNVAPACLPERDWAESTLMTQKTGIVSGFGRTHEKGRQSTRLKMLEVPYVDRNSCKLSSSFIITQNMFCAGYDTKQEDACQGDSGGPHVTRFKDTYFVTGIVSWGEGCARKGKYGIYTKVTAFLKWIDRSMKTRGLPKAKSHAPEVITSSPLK

As for `N=C(N)c1cccc(C(=O)N[C@@H](C(=O)N2CCN(c3ccc(Cl)cc3)CC2)c2ccccc2)c1`, the inhibition constant Ki was found to be 1.7 µM on Serine protease 1, 1.6 µM on Prothrombin and 0.016 µM at Coagulation factor X [1]. On Serine protease 1, `N=C(N)c1cccc(C(=O)N[C@@H](C(=O)N2CCC(C(=O)c3ccccc3)CC2)c2ccccc2)c1` showed an inhibition constant (Ki) of 0.98 µM. Turning to `N=C(N)c1ccccc1` [BENZAMIDINE], on Coagulation factor X [2], the Ki came to 0.2 µM.

Consider `N=C(N)c1cccc(C(=O)NCC(=O)NCC2CCC(CN)CC2)c1` (configuration not stated), for which the affinity on Serine protease 1 corresponds to a Ki of 14 µM.

At Serine protease 1, `CC(=N)N1CCC(Oc2ccc(N(Cc3ccc4ccc(C(=N)N)cc4c3)S(=O)(=O)CC(=O)O)cc2)CC1` [YM-60828] came in with an inhibitory constant (Ki) of 0.159 µM. With `CCOC(=O)[C@@H](Cc1ccc2ccccc2c1)NC(=O)c1cccc(C(=N)N)c1`, the Ki at Serine protease 1 came to 12.5 µM; at Coagulation factor X [2] it was 2 µM.

Turning to `N=C(N)c1cccc(C(=O)N[C@@H](C(=O)NCC2CCC(CN)CC2)c2ccccc2)c1` (some centres not stated), on Serine protease 1, the inhibition constant Ki was determined as 7.4 µM. On to `N=C(N)c1cccc(C(=O)N[C@@H](C(=O)OCCC2CCN(C(=N)N)CC2)c2ccccc2)c1`, for which the Ki was determined as 1.6 µM on Serine protease 1 and 0.026 µM at Coagulation factor X [2].

The term Ki denotes the equilibrium dissociation constant of an inhibitor or competing ligand from its target. Read a low Ki as higher affinity.
